Compound activity (PubChem)
Only some compounds are listed: those with a hit (about 1.5% of all), similar ones and a draw of the others.
Wnt act = activates Wnt/beta-catenin signaling in a reporter cell assay; 300,000 tested, 1.2% active; activation, % at 9.35 µM; activator, plate reader; in the data active means activation above about 30%, passing the limit was not always enough
MITF TRPM1 HTS = activators of MITF-driven TRPM1 promoter activity in SK-MEL-5 cells | 300,000 tested, 0.75% active | SK-MEL-5 TRPM1-promoter luciferase, 24 h; % of positive control, neutral wells = 0 | AID 588334 | activation, % at 12.5 µM;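 active means mean activation of at least 80% with every replicate also reaching 80%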
Cneo AK release = causes C. neoformans cell lysis; adenylate kinase release luminescence, 4 h; normalised: neutral wells 0, clomiphene wells 100; lysis activity, % at 15 µM; 360,000 tested, 0.2% active; AID 651654;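 active means mean lysis activity across replicates of at least 80%, whatever share of replicates individually reach that level; inactive means mean lysis activity below 80%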
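Material – log-phase Cryptococcus neoformans yeast cells · Input – 5 × 10^6 yeast cells/mL · Medium – fresh YPD growth medium · Doses – single compound concentration per well · Timing – static 4 h at 37 °C with compound, 1 h detection · Detection – adenylate kinase release luminescence · Read-out – signal increase indicating cell lysis · Control set – Clomiphene as positive lysis control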
PGC1a acetyl inh = modulators of PGC1a acetylation; 350,000 tested, 0.17% active; AID 651687; inhibition, % at 15.6 µM; U2OS PGC1a acetylation, AlphaScreen anti-acetyl-lysine; with virally co-expressed GCN5 acetyltransferase;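 active means every replicate shows inhibition of at least 40%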
Each line names hits and unclear results; the compound was inactive in the other large screens.

c1ccn(-c2ccc(-c3ccn[nH]3)cc2)c1	MITF TRPM1 HTS 93 (no result: Cneo AK release, PGC1a acetyl inh)
Cc1cc(C(F)(F)F)n(-c2nc(C(=O)NNS(=O)(=O)c3ccccc3)cs2)n1	none
C[C@@H]1CN([C@H](C)CO)C(=O)Cc2cc(NS(=O)(=O)c3cccs3)ccc2O[C@@H]1CN(C)C(=O)Nc1ccc(C(F)(F)F)cc1	none (no result: Wnt act, MITF TRPM1 HTS)
C(=N\Nc1nc2ccccc2[nH]1)/c1c[nH]c2ccccc12	MITF TRPM1 HTS 123 (no result: Wnt act, Cneo AK release, PGC1a acetyl inh)
COc1cccc(NC(=O)Nc2ccc3c(c2)nnn3C)c1	MITF TRPM1 HTS 107
Nc1c(C(=O)c2ccccc2)oc2ccccc12	none
COc1ccc(-c2nnc(-c3ccccc3O)o2)cc1	Wnt act 44
Fc1cccc2sc(Nc3nnc(-c4ccco4)o3)nc12	Wnt act 38
COC(=O)c1sc2nc3c(cc2c1N)CCCC3	Wnt act 58 (no result: Cneo AK release)
O=c1oc2ccccc2cc1NCc1ccccc1O	MITF TRPM1 HTS 96.4
C[n+]1nc(Nc2ccccc2)sc1-c1ccc(O)cc1	none
COc1ccc(NC(=O)Nc2ccc(Br)cn2)cc1OC	none
Cc1ccc(C(=O)Nc2ncccc2S(=O)(=O)c2ccccc2)cc1	MITF TRPM1 HTS 100
CCCNC(=O)C[C@H]1CC[C@@H]2[C@H](COc3ccc(NS(=O)(=O)CC)cc3C(=O)N2C)O1	none (no result: Wnt act, MITF TRPM1 HTS)
C#CC(=O)N(c1ccc(OC)c(OC)c1)C(C(=O)NC1CCCC1)c1cccs1 (configuration not stated)	PGC1a acetyl inh 103
COc1cc(C)ccc1OCCCCOc1ccccc1C(C)=O	none (no result: Cneo AK release, PGC1a acetyl inh)
S=c1nc[nH]c2c1cnn2Cc1ccccc1	PGC1a acetyl inh 45 (no result: MITF TRPM1 HTS)
O=C(NCc1ccccc1)c1cc(C2CCCN(C(=O)c3cccs3)C2)on1 (configuration not stated)	none (no result: MITF TRPM1 HTS)
COc1ccc(C(=O)Nc2ccc3ncccc3c2)cc1	none (no result: MITF TRPM1 HTS, PGC1a acetyl inh)
C/C(=N\NC(=O)c1cc(C(C)C)[nH]n1)c1ccncc1	none
COc1ccc(C(=O)N[C@H](C(=O)Nc2nc3c(s2)CCCC3)C(C)C)cc1	Wnt act 38
Cc1cc(OCc2ccc(C(=O)n3cccn3)o2)ccc1Cl	Wnt act 46.8
CN1CCN(/N=C/c2ccc(OCc3ccccc3)cc2)CC1	MITF TRPM1 HTS 85.3, PGC1a acetyl inh inconclusive
CO[C@@H]1CN(C)C(=O)c2ccc(NC(=O)c3ccccc3)cc2OC[C@@H](C)N(C(=O)C2CC2)C[C@H]1C	none (no result: Wnt act, MITF TRPM1 HTS, Cneo AK release)
O=C(NCc1cccnc1)/C(=C\c1ccc(-c2ccc(Cl)c(Cl)c2)o1)S(=O)(=O)c1ccccc1	PGC1a acetyl inh 59
O=C(OCc1ccccc1)c1ccc2c(c1)-c1ccccc1C2=O	Wnt act 41.3, MITF TRPM1 HTS 112.7
C[C@@H]1CN([C@@H](C)CO)C(=O)c2cc(C3=CCCCC3)cnc2O[C@H]1CN(C)C(=O)Cc1cccnc1	Cneo AK release 109.7 (no result: Wnt act, MITF TRPM1 HTS)
COc1ccc(CC(=O)NCC2CCCN(Cc3ccc(OC(F)(F)F)cc3)C2)cc1 (configuration not stated)	none (no result: MITF TRPM1 HTS)
O=C(NCC1CC1)[C@@H]1[C@@H](CO)[C@@H]2Cn3c(ccc(-c4ccccc4)c3=O)[C@@H]2N1Cc1cocn1	none (no result: Wnt act, MITF TRPM1 HTS, PGC1a acetyl inh)
C[C@@H]1CN([C@H](C)CO)C(=O)c2cc(-c3cccc(F)c3)cnc2O[C@H]1CN(C)Cc1ccccc1	Cneo AK release 116.3 (no result: Wnt act, MITF TRPM1 HTS)
CCOC(=O)c1cc(-c2ccccc2)sc1NC(=O)CC	none (no result: Cneo AK release, PGC1a acetyl inh)
O=C(Nc1nc2ccc([N+](=O)[O-])cc2s1)c1c(F)cccc1F	none
C[C@@H]1CN([C@@H](C)CO)S(=O)(=O)c2ccc(C#CC3CC3)cc2O[C@H]1CN(C)CC1CCOCC1	Cneo AK release 87 (no result: Wnt act, MITF TRPM1 HTS)
C[C@H](CO)N1C[C@H](C)[C@@H](CN(C)Cc2ccccc2)Oc2ncc(C#CCN(C)C)cc2C1=O	none (no result: Wnt act, MITF TRPM1 HTS)
C[C@@H]1CN([C@H](C)CO)S(=O)(=O)c2ccc(C3=CCCC3)cc2O[C@H]1CN(C)C(=O)C1CCOCC1	none (no result: Wnt act, MITF TRPM1 HTS)
Cc1ccc2nc(-c3ccc(N4C(=N)SC5CS(=O)(=O)CC54)cc3)sc2c1 (configuration not stated)	MITF TRPM1 HTS 104.2 (no result: Wnt act, Cneo AK release)
CCNC(=O)c1ccc(NS(=O)(=O)c2ccc3[nH]c(=O)[nH]c3c2)cc1	none (no result: PGC1a acetyl inh)
